Laboratory results as given in ChEMBL document CHEMBL1811814, “Synthesis and evaluation of indole, pyrazole, chromone and pyrimidine based conjugates for tumor growth inhibitory activities--development of highly efficacious cytotoxic agents” (Eur J Med Chem, 2010).

Experiments:
Format in all cases: functional
[1] = tested on: M14; experiment: Growth inhibition of human M14 cells
[2] = tested on: DU-145; experiment: Growth inhibition of human DU145 cells
[3] = tested on: HCC 2998; experiment: Growth inhibition of human HCC2998 cells assessed tumor cell growth at 10^-5 M; set-up: scale not given: the % may be the effect or the level left
How it was run: (§1)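 NCI 60-human-tumor-cell-line panel screen. Each compound was tested at a single concentration of 10^-5 M, and percent growth of tumor cells was recorded for each cell line. Growth inhibition was expressed from these percent-growth values.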

[4] = tested on: SF-295; experiment: Growth inhibition of human SF295 cells
[5] = tested on: ACHN; experiment: Growth inhibition of human ACHN cells
[6] = tested on: NCI-H460; experiment: Growth inhibition of human NCI-H460 cells assessed tumor cell growth at 10^-5 M; set-up: scale not given: the % may be the effect or the level left; how it was run: as §1
[7] = tested on: SN12C; experiment: Growth inhibition of human SN12C cells assessed tumor cell growth at 10^-5 M; set-up: scale not given: the % may be the effect or the level left; how it was run: as §1
[8] = tested on: CCRF-CEM; experiment: Growth inhibition of human CCRF-CEM cells
[9] = tested on: MDA-MB-468; experiment: Growth inhibition of human MDA-MB-468 cells
[10] = tested on: EKVX; experiment: Growth inhibition of human EKVX cells assessed tumor cell growth at 10^-5 M; set-up: scale not given: the % may be the effect or the level left; how it was run: as §1
[11] = tested on: OVCAR-8; experiment: Growth inhibition of human OVCAR8 cells assessed tumor cell growth at 10^-5 M; set-up: scale not given: the % may be the effect or the level left; how it was run: as §1
[12] = tested on: MDA-MB-468; experiment: Growth inhibition of human MDA-MB-468 cells assessed tumor cell growth at 10^-5 M; set-up: scale not given: the % may be the effect or the level left; how it was run: as §1
[13] = tested on: SF-268; experiment: Growth inhibition of human SF268 cells assessed tumor cell growth at 10^-5 M; set-up: scale not given: the % may be the effect or the level left; how it was run: as §1
[14] = tested on: MOLT-4; experiment: Growth inhibition of human MOLT4 cells
[15] = tested on: IGROV-1; experiment: Growth inhibition of human IGROV1 cells assessed tumor cell growth at 10^-5 M; set-up: scale not given: the % may be the effect or the level left; how it was run: as §1
[16] = tested on: UO-31; experiment: Growth inhibition of human UO31 cells
[17] = tested on: SNB-75; experiment: Growth inhibition of human SNB75 cells assessed tumor cell growth at 10^-5 M; set-up: scale not given: the % may be the effect or the level left
How it was run: (§2)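 Single-dose screen at 10^-5 M across the 60 human tumor cell line panel, run to NCI standards. The value is the percent growth of each cell line in the presence of compound. Compounds active at this dose moved on to five-concentration testing (10^-4 to 10^-8 M).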

[18] = tested on: A498; experiment: Growth inhibition of human A498 cells
[19] = tested on: SK-MEL-5; experiment: Growth inhibition of human SK-MEL-5 cells assessed tumor cell growth at 10^-5 M; set-up: scale not given: the % may be the effect or the level left; how it was run: as §1
[20] = tested on: NCI/ADR-RES; experiment: Growth inhibition of human NCI/ADR-RES cells assessed tumor cell growth at 10^-5 M; set-up: scale not given: the % may be the effect or the level left; how it was run: as §1
[21] = tested on: HOP-62; experiment: Growth inhibition of human HOP62 cells assessed tumor cell growth at 10^-5 M; set-up: scale not given: the % may be the effect or the level left; how it was run: as §1
[22] = tested on: HL-60(TB); experiment: Growth inhibition of human HL-60(TB) cells assessed tumor cell growth at 10^-5 M; set-up: scale not given: the % may be the effect or the level left
How it was run: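 HL-60(TB), part of the 60-line panel, tested at a single concentration of 10^-5 M. The read-out is percent tumor cell growth relative to untreated growth.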

[23] = tested on: NCI-H522; experiment: Growth inhibition of human NCI-H522 cells assessed tumor cell growth at 10^-5 M; set-up: scale not given: the % may be the effect or the level left; how it was run: as §1
[24] = tested on: SNB-75; experiment: Growth inhibition of human SNB75 cells
[25] = Growth inhibition of human RPMI8266 cells
[26] = tested on: CAKI-1; experiment: Growth inhibition of human Caki1 cells assessed tumor cell growth at 10^-5 M; set-up: scale not given: the % may be the effect or the level left; how it was run: as §1
[27] = tested on: SW-620; experiment: Growth inhibition of human SW620 cells
[28] = tested on: LOX IMVI; experiment: Growth inhibition of human LOXIMVI cells assessed tumor cell growth at 10^-5 M; set-up: scale not given: the % may be the effect or the level left; how it was run: as §1
[29] = tested on: EKVX; experiment: Growth inhibition of human EKVX cells
[30] = tested on: NCI-H322M; experiment: Growth inhibition of human NCI-H322M cells
[31] = tested on: 786-0; experiment: Growth inhibition of human 786-0 cells assessed tumor cell growth at 10^-5 M; set-up: scale not given: the % may be the effect or the level left; how it was run: as §1
[32] = tested on: RXF 393; experiment: Growth inhibition of human RXF393 cells assessed tumor cell growth at 10^-5 M; set-up: scale not given: the % may be the effect or the level left; how it was run: as §1
[33] = tested on: HT-29; experiment: Growth inhibition of human HT-29 cells
[34] = tested on: CCRF-CEM; experiment: Growth inhibition of human CCRF-CEM cells assessed tumor cell growth at 10^-5 M; set-up: scale not given: the % may be the effect or the level left; how it was run: as §1
[35] = tested on: SK-MEL-2; experiment: Growth inhibition of human SK-MEL-2 cells assessed tumor cell growth at 10^-5 M; set-up: scale not given: the % may be the effect or the level left; how it was run: as §1
[36] = tested on: CAKI-1; experiment: Growth inhibition of human Caki1 cells
[37] = tested on: UACC-257; experiment: Growth inhibition of human UACC257 cells
[38] = tested on: T47D; experiment: Growth inhibition of human T47D cells assessed tumor cell growth at 10^-5 M; set-up: scale not given: the % may be the effect or the level left; how it was run: as §2
[39] = tested on: K562; experiment: Growth inhibition of human K562 cells assessed tumor cell growth at 10^-5 M; set-up: scale not given: the % may be the effect or the level left; how it was run: as §1
[40] = tested on: SNB-19; experiment: Growth inhibition of human SNB19 cells
[41] = tested on: OVCAR-4; experiment: Growth inhibition of human OVCAR4 cells
[42] = tested on: NCI-H23; experiment: Growth inhibition of human NCI-H23 cells assessed tumor cell growth at 10^-5 M; set-up: scale not given: the % may be the effect or the level left; how it was run: as §1
[43] = tested on: UO-31; experiment: Growth inhibition of human UO31 cells assessed tumor cell growth at 10^-5 M; set-up: scale not given: the % may be the effect or the level left; how it was run: as §2
[44] = tested on: NCI-H226; experiment: Growth inhibition of human NCI-H226 cells assessed tumor cell growth at 10^-5 M; set-up: scale not given: the % may be the effect or the level left; how it was run: as §1
[45] = tested on: SF-539; experiment: Growth inhibition of human SF539 cells assessed tumor cell growth at 10^-5 M; set-up: scale not given: the % may be the effect or the level left; how it was run: as §1
[46] = tested on: OVCAR-8; experiment: Growth inhibition of human OVCAR8 cells
[47] = tested on: HCT-15; experiment: Growth inhibition of human HCT15 cells assessed tumor cell growth at 10^-5 M; set-up: scale not given: the % may be the effect or the level left; how it was run: as §1
[48] = tested on: NCI-H226; experiment: Growth inhibition of human NCI-H226 cells
[49] = tested on: PC-3; experiment: Growth inhibition of human PC3 cells
[50] = tested on: SK-MEL-28; experiment: Growth inhibition of human SK-MEL-28 cells assessed tumor cell growth at 10^-5 M; set-up: scale not given: the % may be the effect or the level left; how it was run: as §1
[51] = tested on: COLO 205; experiment: Growth inhibition of human COLO205 cells assessed tumor cell growth at 10^-5 M; set-up: scale not given: the % may be the effect or the level left; how it was run: as §1
[52] = tested on: UACC-257; experiment: Growth inhibition of human UACC257 cells assessed tumor cell growth at 10^-5 M; set-up: scale not given: the % may be the effect or the level left; how it was run: as §2
[53] = tested on: NCI-H460; experiment: Growth inhibition of human NCI-H460 cells
[54] = read-out: LC50 (the source's name)

For CC1=NN(c2cccc(Cl)c2)C(=O)/C1=C\c1c(O)ccc2ccccc12, the GI50 [1] was > 100 µM, the CC50 [1, 54] was > 100 µM and the GI50 [2] was 70.7 µM. The CC50 [2, 54] was > 100 µM, the Activity [3] was -22.22% and the GI50 [4] was 22.9 µM. For the same molecule, the CC50 [4, 54] was > 100 µM, the GI50 [5] was 16.9 µM and the CC50 [5, 54] was > 100 µM. For the same molecule, the Activity [6] was 79.03%, the Activity [7] was 23.59% and the GI50 [8] was 97.7 µM. The CC50 [8, 54] was > 100 µM, the GI50 [9] was 17.7 µM and the CC50 [9, 54] was > 100 µM. The Activity [10] was 51.27%, the Activity [11] was 22.34% and the Activity [12] was 34.53%. The Activity [13] was 47.23%, the GI50 [14] was > 100 µM and the LC50 [14] was > 100 µM. The Activity [15] was 33.94%, the GI50 [16] was > 100 µM and the CC50 [16, 54] was > 100 µM. The Activity [17] was 10.3%, the GI50 [18] was > 100 µM and the CC50 [18, 54] was > 100 µM. The Activity [19] was -82.5%, the Activity [20] was 75.31% and the Activity [21] was -64.07%. For the same molecule, the Activity [22] was 104.49%, the Activity [23] was -11.28% and the GI50 [24] was 0.9 µM. For the same molecule, the CC50 [24, 54] was > 100 µM, the GI50 [25] was > 100 µM and the CC50 [25, 54] was > 100 µM. For the same molecule, the Activity [26] was 34.96%, the GI50 [27] was > 100 µM and the CC50 [27, 54] was > 100 µM. For the same molecule, the Activity [28] was -79.39%, the GI50 [29] was > 100 µM and the CC50 [29, 54] was > 100 µM. The GI50 [30] was > 100 µM, the CC50 [30, 54] was > 100 µM and the Activity [31] was -46.85%. The Activity [32] was -76.85%, the GI50 [33] was > 100 µM and the CC50 [33, 54] was > 100 µM. The Activity [34] was 36.33%, the Activity [35] was 38.07% and the GI50 [36] was > 100 µM. For the same molecule, the CC50 [36, 54] was > 100 µM, the GI50 [37] was > 100 µM and the CC50 [37, 54] was > 100 µM. The Activity [38] was 2.21%, the Activity [39] was 99.09% and the GI50 [40] was 45.7 µM. For the same molecule, the CC50 [40, 54] was > 100 µM, the GI50 [41] was > 100 µM and the CC50 [41, 54] was > 100 µM. For the same molecule, the Activity [42] was -1.95%, the Activity [43] was 66.56% and the Activity [44] was 1.04%. The Activity [45] was 72.26%, the GI50 [46] was > 100 µM and the CC50 [46, 54] was > 100 µM. For the same molecule, the Activity [47] was 49.94%, the GI50 [48] was 47.8 µM and the CC50 [48, 54] was > 100 µM. The GI50 [49] was > 100 µM, the CC50 [49, 54] was > 100 µM and the Activity [50] was 35.25%. For the same molecule, the Activity [51] was -80.64%, the Activity [52] was 79.99% and the GI50 [53] was > 100 µM. For the same molecule, the CC50 [53, 54] was > 100 µM.
